# Published values pooled from the literature.
# Protocols differ between the studies behind these lines.
# Cell line: Vero
# Effect on: cell growth or viability
Compound,method,time,IC50
Nc1c(-c2ccc([N+](=O)[O-])cc2)nc2ccccn12,MTT,48 h,74 µM
Oc1ncnc2cc(Nc3nc(-c4ccccc4)cs3)ccc12,MTT,,> 50 µM
COc1ccc(CCNCc2c(N)nc(N)nc2-c2ccccc2)cc1,SRB,,> 100 µM
CC(C)(C)Nc1c(-c2ccccc2[N+](=O)[O-])nc2ccccn12,MTT,48 h,78 µM
N#Cc1nn(-c2ccc(N=Nc3ccccc3)cc2)c(=S)n(-c2ccccc2)c1=O,,,42.3 µM
Oc1ccc(-c2csc(Nc3ccc4c(O)ncnc4c3)n2)cc1,MTT,,> 50 µM
Nc1nc(N)c(CNCCc2ccccc2Cl)c(C2CCCCC2)n1,SRB,,21 µM
CC(C)(C)Nc1c(-c2ccc([N+](=O)[O-])cc2)nc2cnccn12,MTT,48 h,80 µM
Cc1ccc(C)n1-c1ccc(C(=O)NNC=O)cc1,MTT,72 h,211 µM
Oc1ncnc2cc(Nc3nc(-c4ccc(F)cc4)cs3)ccc12,MTT,,> 50 µM
Nc1ccccc1-c1nc2cnccn2c1N,MTT,48 h,78 µM
COc1cccc(CCNCc2c(N)nc(N)nc2C2CCCCC2)c1,SRB,,23 µM
Nc1ccc(-c2nc3ccccn3c2NC2CCCCC2)cc1,MTT,48 h,90 µM
NC1=NN(c2ccc([N+](=O)[O-])cc2[N+](=O)[O-])C(=O)C1=NNc1ccc(N=Nc2ccccc2)cc1,,,45.1 µM
CN(C)c1ccc(-c2nc3ccccn3c2N)cc1,MTT,48 h,70 µM
CC1(C)N=C(N)N=C(N)N1c1ccc(Cl)cc1,SRB,,> 100 µM
COc1cccc2c1C(=O)c1c(O)c3c(c(O)c1C2=O)C[C@@](O)(C(=O)CO)C[C@@H]3O[C@H]1C[C@H](N)[C@H](O)[C@H](C)O1,MTT,48 h,14 µM
Cc1cc(=O)[nH]n1C(=O)c1ccc(-n2c(C)ccc2C)cc1,MTT,72 h,202 µM
CO[C@H]1/C=C/O[C@@]2(C)Oc3c(C)c(O)c4c(O)c(c(/C=N/N5CCN(C)CC5)c(O)c4c3C2=O)NC(=O)/C(C)=C\C=C\[C@H](C)[C@H](O)[C@@H](C)[C@@H](O)[C@@H](C)[C@H](OC(C)=O)[C@@H]1C,MTT,48 h,> 1000 µg/mL
O=[N+]([O-])c1ccc(-c2csc(Nc3ccc4c(O)ncnc4c3)n2)cc1,MTT,,> 50 µM
Cc1[nH]c(=O)c(CNC(=O)c2ccc([N+](=O)[O-])o2)c2c1CCCC2,MTT,72 h,> 50 µg/mL
Nc1nc(N)c(CNCCc2ccc(Cl)cc2Cl)c(C2CCCCC2)n1,SRB,,16 µM
COc1cccc2c1C(=O)c1c(O)c3c(c(O)c1C2=O)C[C@@](O)(C(=O)CO)C[C@@H]3O[C@H]1C[C@H](N)[C@H](O)[C@H](C)O1,SRB,,0.68 µM
O=c1[nH]cc(F)c(=O)[nH]1,MTT,72 h,5.19 µM
Cc1ccc(C)n1-c1ccc(-c2nnc(-c3ccccc3Cl)[nH]2)cc1,MTT,72 h,222 µM
Cc1ccc(-c2csc(Nc3ccc4c(O)ncnc4c3)n2)cc1,MTT,,> 50 µM
COc1ccccc1CCNCc1c(N)nc(N)nc1-c1ccccc1,SRB,,> 100 µM
Cc1[nH]c(=O)c(CNC(=O)c2ccc(F)nc2)c2c1CCCC2,MTT,72 h,> 50 µg/mL
COc1ccc(CCNCc2c(N)nc(N)nc2C2CCCCC2)cc1,SRB,,21 µM
CC(C)(C)Nc1c(-c2ccccc2[N+](=O)[O-])nc2cnccn12,MTT,48 h,> 100 µM
Cc1ccc(C)n1-c1ccc(-c2nnc(-c3c(Cl)cccc3Cl)[nH]2)cc1,MTT,72 h,229 µM
CCc1nc(N)nc(N)c1-c1ccc(Cl)cc1,SRB,,27 µM
COc1ccc(-c2csc(Nc3ccc4c(O)ncnc4c3)n2)cc1,MTT,,> 50 µM
